# Reference: ChEMBL document CHEMBL1153955, “Indolylarylsulfones bearing natural and unnatural amino acids. Discovery of potent inhibitors of HIV-1 non-nucleoside wild type and resistant mutant strains reverse transcriptase and coxsackie B4 virus” (J Med Chem, 2009)
# pEC50, pIC50: −log10 of the molar value.
# Experiments:
# [1] = tested on: Respiratory syncytial virus; assay: Antiviral activity against RSV Long in human HeLa cells assessed as protection against virus-induced cytopathicity; type: functional, organism-based
# How it was run: (§1)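 Confluent cell monolayers inoculated with 100 CCID₅₀ virus. After 1-2 h adsorption, residual virus removed and cultures incubated with varying compound concentrations. Cytopathicity scored once it reached completion in untreated infected controls. EC₅₀ = dose reducing virus-induced cytopathogenicity by 50%.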
# Coxsackievirus B4 [2] = assay: Antiviral activity against Coxsackievirus B4 in african green monkey Vero cells assessed as protection against virus-induced cytopathicity; type: functional, organism-based; conditions: Enterovirus B; how it was run: as §1
# [3] = tested on: Human immunodeficiency virus 1; assay: Antiviral activity against HIV1 3B in human CEM cells assessed as protection against virus-induced cytopathicity after 4 days; type: functional, organism-based; conditions: Human immunodeficiency virus 1, 3B, CCRF-CEM, 96 h
# How it was run: (§2)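 CEM cells (~3 × 10⁵ cells/mL) infected with ~100 CCID₅₀ per mL of HIV-1 (IIIB) or HIV-2 (ROD), then seeded into wells containing compound dilutions. After 4 days at 37 °C, syncytium (giant cell) formation was examined microscopically. EC₅₀ = concentration protecting CEM cells from HIV cytopathicity by 50%.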
# [4] = Cytotoxicity against human HEL cells assessed as drug level causing microscopically detectable alteration of normal cell morphology after 3 days; type: cell-based
# [5] = target: Human immunodeficiency virus type 1 reverse transcriptase (Human immunodeficiency virus 1, UniProt Q72547, Y181I); assay: Inhibition of HIV1 reverse transcriptase p66/p51 Y181I mutant; conditions: read-out: IC50
# How it was run: (§3)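 Substrate was 0.5 µg poly(rA)/oligo(dT) 10:1 (0.3 µM 3′-OH ends) with 10 µM [³H]dTTP, at 37 °C. Acid-precipitable radioactivity was counted on GF/C filters after TCA washes.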
# [6] = Cytotoxicity against MDCK cells assessed as drug level causing microscopically detectable alteration of normal cell morphology; type: cell-based, Canis lupus familiaris; conditions: dog
# [7] = tested on: Vesicular stomatitis virus; assay: Antiviral activity against VSV in human HEL cells assessed as protection against virus-induced cytopathicity; type: functional, organism-based
# [8] = target: Human immunodeficiency virus type 1 reverse transcriptase (Human immunodeficiency virus 1, UniProt Q72547); assay: Inhibition of HIV1 reverse transcriptase p66/p51; conditions: read-out: IC50
# CCRF-CEM = assay: Antiproliferative activity against human CEM cells after 3 days; type: cell-based; conditions: 72 h
# How it was run: (§4)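 Cells seeded at 5 × 10⁴ to 7.5 × 10⁴ cells/200 µL with or without serial compound dilutions; incubated at 37 °C for 2 days (L1210) or 3 days (Molt4/C8, CEM). Cell numbers counted with a Coulter counter. CC₅₀ = concentration reducing proliferation by 50% versus untreated controls, read from plots of cell number (% of control) against concentration. Means of at least two independent experiments.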
# [9] = Cytotoxicity against feline CRFK cells by MTS assay; type: cell-based, Felis catus; conditions: cat
# [10] = tested on: Mammalian orthoreovirus 1; assay: Antiviral activity against Reovirus 1 in african green monkey Vero cells assessed as protection against virus-induced cytopathicity; type: functional, organism-based; conditions: Mammalian orthoreovirus 1, Vero; how it was run: as §1
# [11] = tested on: Human immunodeficiency virus 1; assay: Antiviral activity against HIV1 with reverse transcriptase Y188L mutation in human CEM cells assessed as protection against virus-induced cytopathicity; type: functional, organism-based; conditions: Human immunodeficiency virus 1, CCRF-CEM
# How it was run: (§5)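 CEM cells (~3 × 10⁵ cells/mL) were infected with ~100 CCID₅₀ virus per mL and seeded with serial compound dilutions. After 4 days at 37 °C, syncytium (giant cell) formation was scored microscopically. EC₅₀ is the concentration giving 50% protection against virus cytopathicity.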
# L1210 = assay: Antiproliferative activity against mouse L1210 cells after 2 days; type: cell-based; conditions: L1210, 48 h; how it was run: as §4
# Vaccinia virus = assay: Antiviral activity against Vaccinia virus Lederle in human HEL cells assessed as protection against virus-induced cytopathicity; type: functional, organism-based; conditions: Orthopoxvirus vaccinia
# Influenza A virus H3N2 [12] = assay: Antiviral activity against influenza H3N2 virus in MDCK cells assessed as reduction of virus-induced cytopathicity by visual cytopathic effect scoring method; type: functional, organism-based
# Influenza A virus H3N2 [13] = assay: Antiviral activity against influenza H3N2 virus in MDCK cells assessed as reduction of virus-induced cytopathicity by MTS method; type: functional, organism-based
# Human alphaherpesvirus 2 = assay: Antiviral activity against HSV2 G in human HEL cells assessed as protection against virus-induced cytopathicity; type: functional, organism-based; conditions: Human alphaherpesvirus 2, strain G; how it was run: as §1
# Human alphaherpesvirus 1 [14] = assay: Antiviral activity against thymidine kinase deficient and acyclovir resistant HSV1 KOS in human HEL cells assessed as protection against virus-induced cytopathicity; type: functional, organism-based; conditions: Human alphaherpesvirus 1, KOS
# [15] = tested on: Human immunodeficiency virus 1; assay: Antiviral activity against HIV1 with reverse transcriptase Y181C mutation in human CEM cells assessed as protection against virus-induced cytopathicity; type: functional, organism-based; conditions: Human immunodeficiency virus 1, CCRF-CEM; how it was run: as §5
# [16] = tested on: Vesicular stomatitis virus; assay: Antiviral activity against VSV in human HeLa cells assessed as protection against virus-induced cytopathicity; type: functional, organism-based
# Human alphaherpesvirus 1 [17] = assay: Antiviral activity against HSV1 KOS in human HEL cells assessed as protection against virus-induced cytopathicity; type: functional, organism-based; conditions: Human alphaherpesvirus 1, KOS
# [18] = target: Human immunodeficiency virus type 1 reverse transcriptase (Human immunodeficiency virus 1, UniProt Q72547, K103N); assay: Inhibition of HIV1 reverse transcriptase p66/p51 K103N mutant; conditions: read-out: IC50; how it was run: as §3
# [19] = tested on: Human immunodeficiency virus 1; assay: Antiviral activity against HIV1 with reverse transcriptase L100I mutation in human CEM cells assessed as protection against virus-induced cytopathicity; type: functional, organism-based; conditions: Human immunodeficiency virus 1, CCRF-CEM; how it was run: as §5
# Human respirovirus 3 = assay: Antiviral activity against Parainfluenza virus type 3 in african green monkey Vero cells assessed as protection against virus-induced cytopathicity; type: functional, organism-based; conditions: Human respirovirus 3, Vero; how it was run: as §1
# Feline coronavirus = assay: Antiviral activity against Feline coronavirus in feline […] cells assessed as inhibition of virus-induced cytopathicity; type: functional, organism-based; conditions: Alphacoronavirus 1
# Felid alphaherpesvirus 1 = assay: Antiviral activity against Feline herpesvirus in feline […] cells assessed as inhibition of virus-induced cytopathicity; type: functional, organism-based
# [20] = Antiproliferative activity against human Molt4/C8 cells after 3 days; type: cell-based; conditions: MOLT-4, 72 h; how it was run: as §4
# Influenza A virus [21] = assay: Antiviral activity against influenza H1N1 virus in MDCK cells assessed as reduction of virus-induced cytopathicity by MTS method; type: functional, organism-based; conditions: Influenza A virus, H1N1, MDCK
# Coxsackievirus B4 [22] = assay: Antiviral activity against Coxsackievirus B4 in human HeLa cells assessed as protection against virus-induced cytopathicity; type: functional, organism-based; conditions: Enterovirus B; how it was run: as §1
# [23] = Cytotoxicity against MDCK cells by MTS assay; type: cell-based, Canis lupus familiaris; conditions: dog
# [24] = tested on: Human immunodeficiency virus 2; assay: Antiviral activity against HIV2 ROD in human CEM cells assessed as protection against virus-induced cytopathicity after 4 days; type: functional, organism-based; conditions: Human immunodeficiency virus 2, ROD, CCRF-CEM, 96 h; how it was run: as §2
# [25] = Cytotoxicity against african green monkey Vero cells assessed as drug level causing microscopically detectable alteration of normal cell morphology after 3 days; type: cell-based; conditions: chlorocebus sabaeus
# How it was run: (§6)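 Serial compound dilutions added to confluent HeLa or Vero monolayers. MCC = minimum concentration causing microscopically detectable alteration of cell morphology after 3 days of incubation.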
# Influenza B virus [26] = assay: Antiviral activity against influenza B virus in MDCK cells assessed as reduction of virus-induced cytopathicity by visual cytopathic effect scoring method; type: functional, organism-based
# [27] = target: Human immunodeficiency virus type 1 reverse transcriptase (Human immunodeficiency virus 1, UniProt Q72547, L100I); assay: Inhibition of HIV1 reverse transcriptase p66/p51 L100I mutant; conditions: read-out: IC50; how it was run: as §3
# Sindbis virus = assay: Antiviral activity against Sindbis virus in african green monkey Vero cells assessed as protection against virus-induced cytopathicity; type: functional, organism-based; how it was run: as §1
# [28] = tested on: Human immunodeficiency virus 1; assay: Antiviral activity against HIV1 with reverse transcriptase Y181I mutation in human CEM cells assessed as protection against virus-induced cytopathicity; type: functional, organism-based; conditions: Human immunodeficiency virus 1, CCRF-CEM; how it was run: as §5
# [29] = Cytotoxicity against human HeLa cells assessed as drug level causing microscopically detectable alteration of normal cell morphology after 3 days; type: cell-based; how it was run: as §6
# [30] = tested on: Human immunodeficiency virus 1; assay: Antiviral activity against HIV1 with reverse transcriptase K103N mutation in human CEM cells assessed as protection against virus-induced cytopathicity; type: functional, organism-based; conditions: Human immunodeficiency virus 1, CCRF-CEM; how it was run: as §5
# Influenza B virus [31] = assay: Antiviral activity against influenza B virus in MDCK cells assessed as reduction of virus-induced cytopathicity by MTS method; type: functional, organism-based
# Influenza A virus [32] = assay: Antiviral activity against influenza H1N1 virus in MDCK cells assessed as reduction of virus-induced cytopathicity by visual cytopathic effect scoring method; type: functional, organism-based
# Punta Toro virus = assay: Antiviral activity against Punta Toro virus in african green monkey Vero cells assessed as protection against virus-induced cytopathicity; type: functional, organism-based; how it was run: as §1
smiles,measurement,setting,value
Cc1cc(C)cc(S(=O)(=O)c2c(C(=O)NC(C)CS(N)(=O)=O)[nH]c3ccc(Cl)cc23)c1 (stereo unspecified),pEC50,[1],< 4.70
same,pEC50,Coxsackievirus B4 [2],4.92
same,pEC50,[3],8.64
same,MCC at 72 h,[4],20 µM
same,pIC50,[5],5.71
same,MCC,[6],20 µM
same,pEC50,[7],< 5.40
same,pIC50,[8],9.40
same,pIC50,CCRF-CEM,4.89
same,CC50,[9],11.1 µM
same,pEC50,[10],4.70
same,pIC50,[11],< 6.00
same,pIC50,L1210,4.82
same,pEC50,Vaccinia virus,< 5.40
same,pEC50,Influenza A virus H3N2 [12],< 5.40
same,pEC50,Influenza A virus H3N2 [13],< 5.40
same,pEC50,Human alphaherpesvirus 2,< 5.40
same,pEC50,Human alphaherpesvirus 1 [14],< 5.40
same,pIC50,[15],6.41
same,pEC50,[16],< 4.70
same,pEC50,Human alphaherpesvirus 1 [17],< 5.40
same,pIC50,[18],6.63
same,pIC50,[19],8.70
same,pEC50,Human respirovirus 3,< 4.70
same,pEC50,Feline coronavirus,< 5.40
same,pEC50,Felid alphaherpesvirus 1,< 5.40
same,pIC50,[20],5.06
same,pEC50,Influenza A virus [21],< 5.40
same,pEC50,Coxsackievirus B4 [22],5.52
same,CC50,[23],12.2 µM
same,pEC50,[24],< 5.00
same,MCC at 72 h,[25],≥ 20 µM
same,pEC50,Influenza B virus [26],< 5.40
same,pIC50,[27],8.40
same,pEC50,Sindbis virus,< 4.70
same,pIC50,[28],< 6.00
same,MCC at 72 h,[29],100 µM
same,pIC50,[30],7.44
same,pEC50,Influenza B virus [31],< 5.40
same,pEC50,Influenza A virus [32],< 5.40
same,pEC50,Punta Toro virus,< 4.70
